The source made the active and inactive calls. The calls are words filed in the database; no cut-off is given here.
Legend:
L02 = assay: Cytotoxicity against human HL7702 cells after 48 hrs by MTT assay; type: cell-based; details: L02, 48 h
Summary of the method: (§1)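 Log-phase cells were seeded at about 1 × 10⁵ cells/mL in 96-well plates and allowed to settle 12 h at 37 °C in 5% CO₂. Compounds were added at five concentrations for 48 h. Absorbance was read at dual wavelength 570/630 nm. Survival was expressed as a percentage of control, and IC50 was calculated by the Bliss method (n = 5). Each test was run in triplicate.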

NCI-H460 = assay: Cytotoxicity against human NCI-H460 cells after 48 hrs by MTT assay; type: functional, cell-based; details: NCI-H460, 48 h; summary of the method: as §1
MGC-803 = assay: Cytotoxicity against human MGC803 cells after 48 hrs by MTT assay; type: functional, cell-based; details: MGC-803, 48 h; summary of the method: as §1
T-24 = assay: Cytotoxicity against human T24 cells after 48 hrs by MTT assay; type: functional, cell-based; details: T-24, 48 h; summary of the method: as §1
SK-OV-3 = assay: Cytotoxicity against human SKOV3 cells after 48 hrs by MTT assay; type: functional, cell-based; details: SK-OV-3, 48 h; summary of the method: as §1
HepG2 = assay: Cytotoxicity against human HepG2 cells after 48 hrs by MTT assay; type: functional, cell-based; details: HepG2, 48 h; summary of the method: as §1
Sus scrofa [1] = species: Sus scrofa; assay: Inhibition of porcine brain tubulin polymerization at 15 uM measured at 1 min interval for 40 mins by spectrophotometric method
Summary of the method: (§2)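 Purified brain tubulin, final 3.0 mg/mL, was added to start the reaction in 80 mM PIPES pH 6.9, 2.0 mM MgCl₂, 0.5 mM EGTA, 1 mM GTP and 10.2% glycerol, with the other components prewarmed to 37 °C. Compounds were tested at 10 or 15 µM. Polymerization at 37 °C was followed as absorbance at 340 nm over 40 min.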

[2] = Cytotoxicity against human HeLa/TR cells after 48 hrs by MTT assay; type: functional, cell-based; summary of the method: as §1
HeLa = assay: Cytotoxicity against human HeLa cells after 48 hrs by MTT assay; type: functional, cell-based; summary of the method: as §1
Sus scrofa [3] = species: Sus scrofa; assay: Inhibition of porcine brain tubulin polymerization at 10 uM measured at 1 min interval for 40 mins by spectrophotometric method; summary of the method: as §2
A549/TR = assay: Cytotoxicity against human A549/TR cells after 48 hrs by MTT assay; type: functional, cell-based; summary of the method: as §1

SMILES	IC50 (L02)	IC50 (NCI-H460)	IC50 (MGC-803)	IC50 (T-24)	IC50 (SK-OV-3)	IC50 (HepG2)	inhibition (Sus scrofa [1])	IC50 [2]	IC50 (HeLa)	inhibition (Sus scrofa [3])	IC50 (A549/TR)
COc1ccc(/C=C/C(=O)c2ccc(OC)c3c2OC(C)(C)C=C3)cc1OCC(=O)Nc1ccccc1Cl	> 50 µM	13 µM	14.2 µM	15.4 µM	14.6 µM	11.8 µM	–	–	–	–	–
COc1ccc(/C=C/C(=O)c2cc(OC)c(OC)c(OC)c2)cc1OCC(=O)Nc1ccc(Br)cc1	> 50 µM	10.3 µM	12.9 µM	11.6 µM	13.1 µM	10.5 µM	–	–	–	–	–
COc1ccc(NC(=O)COc2cc(/C=C/C(=O)c3ccc(OC)c4c3OC(C)(C)C=C4)ccc2OC)cc1	> 50 µM	8.56 µM	6.73 µM	9.51 µM	9.02 µM	8.99 µM	–	–	–	–	–
COc1ccc(NC(=O)COc2cc(/C=C/C(=O)c3cc(OC)c(OC)c(OC)c3)ccc2OC)cc1	> 50 µM	7.07 µM	8.52 µM	9.36 µM	9.82 µM	7.66 µM	–	–	–	–	–
COc1ccc(/C=C/C(=O)c2ccc(OC)c3c2OC(C)(C)C=C3)cc1OCC(=O)Nc1ccccc1	> 50 µM	17.6 µM	18.4 µM	21.1 µM	20.8 µM	20.6 µM	–	–	–	–	–
COc1ccc(/C=C/C(=O)c2ccc(OC)c3c2OC(C)(C)C=C3)cc1OCC(=O)Nc1ccccc1F	> 50 µM	17 µM	20.6 µM	17.5 µM	18.7 µM	19.1 µM	–	–	–	–	–
COc1ccccc1NC(=O)COc1cc(/C=C/C(=O)c2ccc(OC)c3c2OC(C)(C)C=C3)ccc1OC	> 50 µM	5.48 µM	6.72 µM	7.84 µM	8.24 µM	7.35 µM	Active	–	–	–	–
COc1ccc(/C=C/C(=O)c2cc(OC)c(OC)c(OC)c2)cc1OCC(=O)Nc1ccccc1C	> 50 µM	22.9 µM	28.4 µM	27.1 µM	28.4 µM	26.3 µM	–	–	–	–	–
COc1ccc(/C=C/C(=O)c2ccc(OC)c3c2OC(C)(C)C=C3)cc1OCC(=O)Nc1ccc(Br)cc1	> 50 µM	20.5 µM	17.2 µM	19.9 µM	19 µM	22.7 µM	–	–	–	–	–
COc1ccc(/C=C/C(=O)c2cc(OC)c(OC)c(OC)c2)cc1OCC(=O)Nc1ccccc1F	> 50 µM	6.71 µM	8.09 µM	10.7 µM	9.51 µM	7.58 µM	–	–	–	–	–
COc1ccc(/C=C/C(=O)c2ccc(OC)c3c2OC(C)(C)C=C3)cc1OCC(=O)Nc1ccccc1C	> 50 µM	7.96 µM	10.3 µM	9.86 µM	10 µM	9.44 µM	–	–	–	–	–
COc1ccc(/C=C/C(=O)c2ccc(OC)c3c2OC(C)(C)C=C3)cc1OCC(=O)Nc1ccc(F)cc1	> 50 µM	14.2 µM	13.5 µM	17.6 µM	13.9 µM	14.1 µM	–	–	–	–	–
COc1ccc(/C=C/C(=O)c2cc(OC)c(OC)c(OC)c2)cc1OCC(=O)Nc1ccccc1Br	> 50 µM	10.3 µM	14.6 µM	19.1 µM	16.8 µM	15.2 µM	–	–	–	–	–
COc1ccc(/C=C/C(=O)c2cc(OC)c(OC)c(OC)c2)cc1OCC(=O)Nc1ccc(Cl)cc1	> 50 µM	20.1 µM	26.3 µM	21.7 µM	27.2 µM	20.5 µM	–	–	–	–	–
COc1ccc(/C=C/C(=O)c2ccc(OC)c3c2OC(C)(C)C=C3)cc1OCC(=O)Nc1ccc(O)cc1	> 50 µM	18 µM	20.9 µM	18.3 µM	14.5 µM	15.6 µM	–	–	–	–	–
COc1ccc(/C=C/C(=O)c2ccc(OC)c3c2OC(C)(C)C=C3)cc1OCC(=O)Nc1ccccc1Br	> 50 µM	20 µM	32.7 µM	23.2 µM	30.3 µM	27.8 µM	–	–	–	–	–
COc1ccc(/C=C/C(=O)c2ccc(OC)c3c2OC(C)(C)C=C3)cc1OCC(=O)Nc1ccc(C)cc1	> 50 µM	8.77 µM	8.23 µM	10.1 µM	9.58 µM	9.32 µM	–	–	–	–	–
COc1ccc(/C=C/C(=O)c2cc(OC)c(OC)c(OC)c2)cc1OCC(=O)Nc1ccc(O)cc1	> 50 µM	> 50 µM	36.6 µM	> 50 µM	> 50 µM	> 50 µM	–	–	–	–	–
COc1ccc(/C=C/C(=O)c2cc(OC)c(OC)c(OC)c2)cc1OCC(=O)Nc1ccc(F)cc1	> 50 µM	19.2 µM	20.9 µM	24.7 µM	22.5 µM	21.2 µM	–	–	–	–	–
COc1ccc(/C=C/C(=O)c2cc(OC)c(OC)c(OC)c2)cc1OCC(=O)Nc1ccccc1	> 50 µM	11.3 µM	14.6 µM	12.6 µM	10.7 µM	10.1 µM	–	–	–	–	–
CC(=O)O[C@H]1C(=O)[C@@]2(C)[C@H]([C@H](OC(=O)c3ccccc3)[C@]3(O)C[C@H](OC(=O)[C@H](O)[C@@H](NC(=O)c4ccccc4)c4ccccc4)C(C)=C1C3(C)C)[C@]1(OC(C)=O)CO[C@@H]1C[C@@H]2O [PACLITAXEL]	–	–	–	–	–	–	–	1.53 µM	0.00821 µM	Active	1.51 µM
COc1ccccc1NC(=O)COc1cc(/C=C/C(=O)c2cc(OC)c(OC)c(OC)c2)ccc1OC	> 50 µM	12.1 µM	14.9 µM	17.4 µM	16.2 µM	13.6 µM	–	–	–	–	–
COc1ccc(/C=C/C(=O)c2ccc(OC)c3c2OC(C)(C)C=C3)cc1 [MILLEPACHINE]	25.1 µM	7.65 µM	11 µM	11.1 µM	9.85 µM	4.54 µM	–	–	–	–	–
COc1ccc(/C=C\c2cc(OC)c(OC)c(OC)c2)cc1O	–	–	–	–	–	–	–	–	–	Active	–
COc1ccc(/C=C/C(=O)c2ccc(OC)c3c2OC(C)(C)C=C3)cc1OCC(=O)Nc1ccc(Cl)cc1	> 50 µM	12.9 µM	19.4 µM	17.1 µM	20 µM	15.4 µM	–	–	–	–	–
COc1ccc(/C=C/C(=O)c2cc(OC)c(OC)c(OC)c2)cc1OCC(=O)Nc1ccc(C)cc1	> 50 µM	7.69 µM	10.3 µM	11.6 µM	10.3 µM	8.97 µM	–	–	–	–	–

Source: ChEMBL document CHEMBL4028810, “Synthesis and biological evaluation of novel chalcone derivatives as a new class of microtubule destabilizing agents” (Eur J Med Chem, 2017)
